Assay results: ChEMBL document CHEMBL3351932, “Discovery of BI 207524, an indole diamide NS5B thumb pocket 1 inhibitor with improved potency for the potential treatment of chronic hepatitis C virus infection” (J Med Chem, 2014)

How the values were obtained:
[1] = Inhibition of HCV full-length NS5B polymerase; design: species or system Hepacivirus hominis
Summary of the method: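 Polymerase inhibition with full-length NS5B enzyme in a biochemical assay; IC50 averaged from duplicate measurements, at least two determinations.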

[2] = Inhibition of Hepatitis C virus genotype 1b Con1 NS5B RNA dependent RNA polymerase activity using Bright-Glo luciferase substrate by cell-based 1b luciferase reporter assay; design: species or system Hepatitis C virus (isolate Con1)
Summary of the method: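 Cell-based genotype 1b luciferase reporter replicon assay; EC50 determined in duplicate, values averaged over at least two determinations.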

[3] = Permeability across apical to basolateral side in human Caco2 cells; type: ADME, cell-based; conditions: Caco-2, read-out: permeability
[4] = Plasma concentration in rat at 4 mg/kg, po cassette dosing after 1 hr; type: ADME, organism-based; design: dose 4 mg/kg, route oral
Summary of the method: (§1)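 Cassette screen: mixture of 4 compounds, each at 4 mg/kg, dosed orally to 2 rats; plasma sampled at 1 h and 2 h, solid-phase extracted and quantified by HPLC-UV or LC/MS against calibration standards in blank plasma (LOQ 7 ng/mL).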

[5] = Plasma concentration in rat at 4 mg/kg, po cassette dosing after 2 hrs; type: ADME, organism-based; design: dose 4 mg/kg, route oral; summary of the method: as §1
[6] = Half life in rat liver microsomes; type: ADME
[7] = Half life in human liver microsomes; type: ADME
[8] = Cmax in rat at 10 mg/kg, po; type: ADME, organism-based; design: dose 10 mg/kg, route oral; conditions: in vivo
Summary of the method: (§2)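 Single-compound oral PK after overnight fast; 10 mg/kg given as suspension in 0.5% methylcellulose and 0.3% Tween-80, with or without 1% NMP as added solubilizer; N=3 per dose and route. Plasma kept on ice, centrifuged at 4°C, stored near -20°C, extracted by solid phase, quantified by HPLC-UV or LC/MS against blank-plasma standards (LOQ 7 ng/mL); non-compartmental analysis.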

[9] = AUC in rat at 10 mg/kg, po; type: ADME, organism-based; design: dose 10 mg/kg, route oral; conditions: plasma; summary of the method: as §2
[10] = Mean residence time in rat at 10 mg/kg, po; type: ADME, organism-based; design: dose 10 mg/kg, route oral; conditions: in vivo; summary of the method: as §2
[11] = Volume of distribution at steady state in rat at 2 mg/kg, iv; type: ADME, organism-based; design: dose 2 mg/kg, route intravenous; conditions: in vivo, read-out: Vdss
Summary of the method: (§3)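 Fasted animals dosed IV by bolus at 2 mg/kg in 70% PEG-400:30% water; N=3 per dose and route. Plasma separated at 4°C, stored near -20°C, solid-phase extracted, assayed by HPLC-UV or LC/MS with blank-plasma calibration (r2 > 0.99, LOQ 7 ng/mL); parameters from non-compartmental analysis.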

[12] = Clearance in rat at 2 mg/kg, iv; type: ADME, organism-based; design: dose 2 mg/kg, route intravenous; conditions: in vivo; summary of the method: as §3
[13] = Half life in rat at 2 mg/kg, iv; type: ADME, organism-based; design: dose 2 mg/kg, route intravenous; conditions: in vivo; summary of the method: as §3
[14] = Oral bioavailability in rat at 10 mg/kg; type: ADME, organism-based; conditions: in vivo; summary of the method: as §2

Row | Structure (SMILES) | IC50 [1] | EC50 [2] | Papp A→B [3] | concentration at 1 h [4] | concentration at 2 h [5] | half-life [6] | half-life [7] | Cmax [8] | AUC [9] | MRT [10] | Vd [11] | clearance [12] | half-life [13] | bioavailability [14]
1 | CCOc1cc(NC(=O)C(C)(C)NC(=O)c2ccc3c(C4CCCC4)c(-c4ncc(Cl)cn4)n(C)c3c2)ccc1/C=C/C(=O)O | 27 nM | 8 nM | 24 ×10⁻⁶ cm/s | 500 nM | 100 nM |  |  |  |  |  |  |  |  | 
2 | COc1cc(NC(=O)C2(NC(=O)c3ccc4c(C5CCCC5)c(-c5ccccn5)n(C)c4c3)CCC2)cc(OC)c1/C=C/C(=O)O | 340 nM | 8 nM | 17.6 ×10⁻⁶ cm/s | 400 nM |  | 0.7 h |  |  |  |  |  |  |  | 
3 | CCCOc1cc(NC(=O)C2(NC(=O)c3ccc4c(C5CCCC5)c(-c5ccccn5)n(C)c4c3)CCC2)ccc1/C=C/C(=O)O | 130 nM | 36 nM | 19 ×10⁻⁶ cm/s | 400 nM | 200 nM |  | 2.07 h |  |  |  |  |  |  | 
4 | CCOc1cc(NC(=O)C2(NC(=O)c3ccc4c(C5CCCC5)c(-c5ccccn5)n(C)c4c3)CCC2)ccc1/C=C/C(=O)O | 48 nM | 24 nM | 19 ×10⁻⁶ cm/s | 900 nM | 400 nM |  | 1.07 h |  |  |  |  |  |  | 
5 | CCOc1cc(NC(=O)C2(NC(=O)c3ccc4c(C5CCCC5)c(-c5cccc(N)n5)n(C)c4c3)CCC2)ccc1/C=C/C(=O)O | 330 nM | 10 nM | 9.4 ×10⁻⁶ cm/s | 100 nM | 100 nM |  | 1.3 h |  |  |  |  |  |  | 
6 | COCCOc1cc(NC(=O)C2(NC(=O)c3ccc4c(C5CCCC5)c(-c5ncc(Cl)cn5)n(C)c4c3)CCC2)ccc1/C=C/C(=O)O | 200 nM | 13 nM | 17 ×10⁻⁶ cm/s | 1700 nM | 1100 nM |  | > 5 h | 4100 nM | 10.6 µM·h | 4.1 h | 0.29 L/kg | 3.7 mL/min/kg | 2.1 h | 16%
